Experimental data published in BindingDB's records for doi:10.1016/j.ejmech.2014.12.041 (Jagiellonian University Medical College, 2015).

Tests used:
[1] = target: T1, 5-hydroxytryptamine receptor 1A (Homo sapiens, UniProt P08908); assay: Antagonist activity at human 5HT1A receptor expressed in HEK293 cells assessed as inhibition of serotonin-induced cAMP concentration at 10^-6 M by adenylate cyclase activity based HTRF assay relative to control
T1 sequence (P08908 whole entry): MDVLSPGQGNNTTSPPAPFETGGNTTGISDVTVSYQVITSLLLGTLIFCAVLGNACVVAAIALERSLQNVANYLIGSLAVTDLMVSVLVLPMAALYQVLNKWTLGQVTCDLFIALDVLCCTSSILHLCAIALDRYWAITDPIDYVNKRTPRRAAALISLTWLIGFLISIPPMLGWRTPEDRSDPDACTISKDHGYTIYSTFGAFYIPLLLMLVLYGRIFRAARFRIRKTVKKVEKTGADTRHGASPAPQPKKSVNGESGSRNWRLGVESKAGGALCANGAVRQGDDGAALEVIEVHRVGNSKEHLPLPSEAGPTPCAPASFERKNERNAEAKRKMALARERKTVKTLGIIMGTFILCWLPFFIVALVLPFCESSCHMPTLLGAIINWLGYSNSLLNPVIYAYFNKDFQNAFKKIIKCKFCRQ
Method in brief: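 Human 5-HT1A in HEK-293 cells and human 5-HT7 in CHO cells, per the text. Compounds were tested at a single 10^-6 M concentration, in duplicate. Read-out was % inhibition of the control agonist cAMP response, measured by HTRF against the maximal effect of 300 nM serotonin. Reference antagonists were methiothepin (5-HT7) and WAY-100635 (5-HT1A).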

[2] = target: 5-hydroxytryptamine receptor 7 (Homo sapiens, UniProt P34969); assay: Antagonist activity at human 5HT7 receptor expressed in HEK293 cells assessed as inhibition of serotonin-induced cAMP concentration at 10^-6 M by adenylate cyclase activity based HTRF assay relative to control
5-hydroxytryptamine receptor 7, sequence (P34969 whole entry): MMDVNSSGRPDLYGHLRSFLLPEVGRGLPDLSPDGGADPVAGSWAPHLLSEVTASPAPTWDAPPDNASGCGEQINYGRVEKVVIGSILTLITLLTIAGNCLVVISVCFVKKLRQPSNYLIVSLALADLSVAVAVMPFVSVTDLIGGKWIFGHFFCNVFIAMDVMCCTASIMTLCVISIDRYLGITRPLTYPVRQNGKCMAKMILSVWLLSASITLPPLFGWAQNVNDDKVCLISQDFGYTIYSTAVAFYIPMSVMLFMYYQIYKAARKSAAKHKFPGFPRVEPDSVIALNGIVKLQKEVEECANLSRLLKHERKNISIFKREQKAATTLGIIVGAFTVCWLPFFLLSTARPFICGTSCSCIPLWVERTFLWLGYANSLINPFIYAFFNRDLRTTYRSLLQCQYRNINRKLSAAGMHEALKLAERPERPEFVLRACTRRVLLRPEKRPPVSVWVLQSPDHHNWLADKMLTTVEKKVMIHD

Inhibition [1] [%]	Inhibition [2] [%]	SMILES
98		CSc1ccccc1N1CCN(CCCCCC(=O)N2Cc3ccccc3C[C@H]2C(N)=O)CC1
	94	NC(=O)[C@@H]1Cc2ccccc2CN1C(=O)CCCCN1CCN(c2ccccc2-c2ccccc2)CC1
100		CC(C)c1ccccc1N1CCN(CCCCCCC(=O)N2CCC[C@H]2C(=O)N2CCCCC2)CC1
	91	O=C([C@@H]1CCCN1C(=O)CCCCN1CCN(c2ccccc2-c2ccccc2)CC1)N1CCCCC1
